Twelve compounds from ChEMBL document CHEMBL1123393, “5-HT1 and 5-HT2 binding characteristics of 1-(2,5-dimethoxy-4-bromophenyl)-2-aminopropane analogues” (J Med Chem, 1986) can be followed below.

Experiment [1] has as its target Serotonin 1 (5-HT1) receptor (Rattus norvegicus, UniProt P28564+P30940+P19327+P28565). Put plainly: Binding affinity for 5-hydroxytryptamine 1 receptor of rat prefrontal cortex. The class given is tissue-based. In short, it runs like this:
(§1)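 Rat prefrontal cortex (female Sprague-Dawley, ca. 200 g) homogenate, 4 mg wet weight tissue per tube, in 50 mM Tris, 5 mM MgCl2, 0.5 mM EDTA (pH 7.4 at 37 °C). Radioligand 2 nM [3H]-5-HT for 5-HT1 or 0.4 nM [3H]ketanserin for 5-HT2. Nonspecific binding with 1 μM 5-HT or 1 μM cinanserin. Filtration, scintillation counting. IC50 from a 23-point curve in triplicate by nonlinear fit; Ki by Cheng-Prusoff.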

Experiment [2] addresses Serotonin 2 (5-HT2) receptor (Rattus norvegicus, UniProt P30994+P08909+P14842). Put plainly: Displacement of [3H]ketanserin from rat prefrontal cortex 5-hydroxytryptamine 2 receptor. The class given is tissue-based. In short, it runs like this: as §1
Experiment [3] has as its system Rattus norvegicus. Nature of the experiment: DOM appropriate responding in percent when compound administered at 4 mg/kg. Format: functional. In short, it runs like this:
(§2)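 Rats trained to discriminate DOM (1.0 mg/kg ip, 15-min presession interval) from saline on two levers. Test doses given ip. Percent of responses on the DOM-appropriate lever recorded during a 2.5-min extinction session.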

The test system of experiment [4] is Rattus norvegicus. Put plainly: DOM appropriate responding in percent when compound administered at 5 mg/kg. The class given is functional. In short, it runs like this:
as §2

In experiment [5] the test system is Rattus norvegicus. Put plainly: DOM appropriate responding in percent when compound administered at 6 mg/kg. Format: functional. In short, it runs like this:
as §2

In experiment [6] the test system is Rattus norvegicus. Nature of the experiment: DOM appropriate responding in percent when compound administered at 7 mg/kg. Format: functional. In short, it runs like this:
as §2

Experiment [7] deals with Rattus norvegicus. Nature of the experiment: DOM appropriate responding in percent when compound administered at 8 mg/kg. Format: functional. The gist of the method: as §2
For experiment [8], the system named is Rattus norvegicus. Nature of the experiment: Number of animals responding to the drug (mg/kg) out of 4 animals tested. Format: functional.
Experiment [9] deals with Rattus norvegicus. Put plainly: Number of animals responding to the drug 5 (mg/kg) out of 6 animals tested. The class given is functional.
Experiment [10] deals with Rattus norvegicus. Nature of the experiment: Number of animals responding to the drug 6 (mg/kg) out of 5 animals tested. Format: functional.
For experiment [11], the system named is Rattus norvegicus. Nature of the experiment: Number of animals responding to the drug 7 (mg/kg) out of 5 animals tested. Format: functional.
Experiment [12] concerns Rattus norvegicus. Put plainly: Number of animals responding to the drug 8 (mg/kg) out of 3 animals tested. The class given is functional.
The subject of experiment [13] is Rattus norvegicus. Nature of the experiment: DOM appropriate responses per min when compound administered at 4 mg/kg. Format: functional. In short, it runs like this: (§3)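 DOM (1.0 mg/kg ip) versus saline two-lever discrimination in food-restricted male Sprague-Dawley rats. Test doses given ip with a 15-min presession interval. Response rate (responses/min) measured during a 2.5-min extinction test session.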

Experiment [14] deals with Rattus norvegicus. Nature of the experiment: DOM appropriate responses per min when compound administered at 5 mg/kg. Format: functional. The gist of the method:
as §3

The test system of experiment [15] is Rattus norvegicus. Put plainly: DOM appropriate responses per min when compound administered at 6 mg/kg. The class given is functional. In short, it runs like this:
as §3

Experiment [16] deals with Rattus norvegicus. Nature of the experiment: DOM appropriate responses per min when compound administered at 7 mg/kg. Format: functional. In short, it runs like this: as §3
Experiment [17] has as its system Rattus norvegicus. Put plainly: DOM appropriate responses per min when compound administered at 8 mg/kg. The class given is functional. The gist of the method:
as §3

In experiment [18] the test system is Rattus norvegicus. Nature of the experiment: Concentration required to produce DOM like response when administered in rats. The class given is functional. The gist of the method:
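Six male Sprague-Dawley rats, food-restricted to about 80% of free-feeding weight, trained on two-lever drug discrimination: DOM HCl 1.0 mg/kg ip versus saline, 15 min pre-session. Test drug given ip before a 2.5-min extinction test.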

For experiment [19], the system named is Rattus norvegicus. Nature of the experiment: DOM appropriate responding in percent when compound administered at 11 mg/kg. The class given is functional. In short, it runs like this:
as §2

The subject of experiment [20] is Rattus norvegicus. Nature of the experiment: DOM appropriate responding in percent when compound administered at 12 mg/kg. Format: functional. In short, it runs like this: as §2
In experiment [21] the test system is Rattus norvegicus. Nature of the experiment: DOM appropriate responding in percent when compound administered at 2 mg/kg. The class given is functional. The gist of the method:
as §2

For experiment [22], the system named is Rattus norvegicus. Put plainly: Number of animals responding to the drug 10 (mg/kg) out of 3 animals tested. The class given is functional.
Experiment [23] concerns Rattus norvegicus. Put plainly: Number of animals responding to the drug 11 (mg/kg) out of 3 animals tested. The class given is functional.
Experiment [24] concerns Rattus norvegicus. Nature of the experiment: Number of animals responding to the drug 12 (mg/kg) out of 3 animals tested. The class given is functional.
The test system of experiment [25] is Rattus norvegicus. Put plainly: Number of animals responding to the drug 13 (mg/kg) out of 3 animals tested. Format: functional.
Experiment [26] relates to Rattus norvegicus. Nature of the experiment: Number of animals responding to the drug 13 (mg/kg) out of 3 animals tested (second group of 3 animals); 1/3. Format: functional.
Experiment [27] relates to Rattus norvegicus. Nature of the experiment: Number of animals responding to the drug 2 (mg/kg) out of 4 animals tested. Format: functional.
For experiment [28], the system named is Rattus norvegicus. Nature of the experiment: Number of animals responding to the drug 5 (mg/kg) out of 4 animals tested. The class given is functional.
For experiment [29], the system named is Rattus norvegicus. Nature of the experiment: DOM appropriate responses per min when compound administered at 10 mg/kg. The class given is functional. The gist of the method: as §3
Experiment [30] concerns Rattus norvegicus. Nature of the experiment: DOM appropriate responses per min when compound administered at 11 mg/kg. The class given is functional. In short, it runs like this: as §3
Experiment [31] concerns Rattus norvegicus. Put plainly: DOM appropriate responses per min when compound administered at 12 mg/kg. The class given is functional. In short, it runs like this: as §3
Experiment [32] has as its system Rattus norvegicus. Put plainly: DOM appropriate responses per min when compound administered at 2 mg/kg. The class given is functional. In short, it runs like this:
as §3

The subject of experiment [33] is Rattus norvegicus. Nature of the experiment: DOM appropriate responding in percent when compound administered at 10 mg/kg. Format: functional. The gist of the method:
as §2

In experiment [34] the test system is Rattus norvegicus. Put plainly: Number of animals responding to the drug 0.5 (mg/kg) out of 3 animals tested. Format: functional.
The subject of experiment [35] is Rattus norvegicus. Nature of the experiment: DOM appropriate responses per min when compound administered at 0.2 mg/kg. The class given is functional. In short, it runs like this: as §3
For experiment [36], the system named is Rattus norvegicus. Put plainly: DOM appropriate responses per min when compound administered at 0.5 mg/kg. Format: functional. In short, it runs like this: as §3
Experiment [37] has as its system Rattus norvegicus. Put plainly: Number of animals responding to the drug 0.1 (mg/kg) out of 4 animals tested. Format: functional.
Experiment [38] deals with Rattus norvegicus. Nature of the experiment: Number of animals responding to the drug 0.2 (mg/kg) out of 3 animals tested. Format: functional.
Experiment [39] relates to Rattus norvegicus. Nature of the experiment: DOM appropriate responding in percent when compound administered at 0.1 mg/kg. Format: functional. In short, it runs like this:
as §2

Experiment [40] concerns Rattus norvegicus. Nature of the experiment: DOM appropriate responding in percent when compound administered at 0.2 mg/kg. The class given is functional. The gist of the method: as §2
In experiment [41] the test system is Rattus norvegicus. Put plainly: DOM appropriate responding in percent when compound administered at 0.5 mg/kg. The class given is functional. In short, it runs like this:
as §2

In experiment [42] the test system is Rattus norvegicus. Nature of the experiment: DOM appropriate responses per min when compound administered at 0.1 mg/kg. Format: functional. In short, it runs like this: as §3
In experiment [43] the test system is Rattus norvegicus. Nature of the experiment: DOM appropriate responding in percent when compound administered at 1.2 mg/kg. The class given is functional. The gist of the method: as §2
In experiment [44] the test system is Rattus norvegicus. Nature of the experiment: DOM appropriate responding in percent when compound administered at 1.8 mg/kg. Format: functional. In short, it runs like this: as §2
Experiment [45] deals with Rattus norvegicus. Nature of the experiment: Number of animals responding to the drug 1.2 (mg/kg) out of 3 animals tested. Format: functional.
In experiment [46] the test system is Rattus norvegicus. Nature of the experiment: Number of animals responding to the drug 1.8 (mg/kg) out of 3 animals tested. Format: functional.
For experiment [47], the system named is Rattus norvegicus. Nature of the experiment: DOM appropriate responses per min when compound administered at 1.2 mg/kg. Format: functional. In short, it runs like this:
as §3

The test system of experiment [48] is Rattus norvegicus. Nature of the experiment: DOM appropriate responses per min when compound administered at 1.8 mg/kg. Format: functional. In short, it runs like this:
as §3

As a reminder, the Ki is the equilibrium dissociation constant of an inhibitor or competing ligand from its target. Read a low Ki as a stronger hold on the target. As to `COc1cc(C[C@@H](C)N)c(OC)cc1I`, the Ki turned out to be 2290 nM in experiment [1] and 9.9 nM in experiment [2].

Usually ED50 stands for the dose at which the effect has come halfway, by size or by number of responders. Read a low ED50 as an effect at a small dose. `CCCNC(C)Cc1cc(OC)c(Br)cc1OC` (stereo not given): the inhibition constant (Ki) turned out to be 1320 nM in [1] and 1930 nM in [2]. The Activity in [3] was 24%; in [4] it was 63%; in experiment [5], 79%; in experiment [6] it was 88%; in experiment [7] it was 92%; in experiment [8], 4. Also, the Activity in experiment [9] is 6; in experiment [10], 4; in experiment [11], 3; in experiment [12], 3. The Response turned out to be 10.2 min in experiment [13]; 6.3 min in [14]; 10.2 min in experiment [15]; 5.2 min in [16]; 5.9 min in [17]. Also, the ED50 in experiment [18] was determined as 4.76 mg/kg.

Take `CCCNC(C)Cc1cc(OC)ccc1OC` (stereo not given): the inhibitory constant (Ki) is on record as 4100 nM in [1] and 25600 nM in [2].

As for `COc1cc(Br)ccc1CC(C)N` (stereo not given), the Ki is 2900 nM in [1] and 4870 nM in [2]. Moreover, the Activity in experiment [19] amounted to 17%; in experiment [20], 65%; in experiment [21] it was 14%; in experiment [4] it was 15%; in experiment [22], 3; in [23] it was 3. Further, the Activity in experiment [24] is listed as 2; in [25] it was 1; in experiment [26], 1; in experiment [27] it was 4; in [28], 3; in experiment [33], 8%. The Response in [29] came out at 4.5 min; in experiment [30] it was 3.3 min; in [31], 2.8 min; in experiment [32], 16.3 min; in experiment [14], 14.9 min.

On to `COc1cc(CC(C)N)ccc1Br` (stereo not given), for which the inhibition constant (Ki) in experiment [1] and in experiment [2] was > 25000 nM in each case.

In the case of `COc1cc(CC(C)N)c(O)cc1Br` (stereo not given), the Ki in experiment [1] was 1710 nM; in experiment [2], 210 nM. Moreover, in experiment [18], the median effective dose (ED50) was determined as 0.18 mg/kg. Moreover, the Activity in experiment [34] stood at 3; in [37] it was 4; in [38], 3; in experiment [39] it was 19%; in experiment [40], 55%; in experiment [41], 96%. For the same compound, the Response in experiment [35] came out at 12.1 min; in experiment [36], 11.9 min; in experiment [42], 15.4 min.

For `CC(N)Cc1ccc(Br)cc1` (stereo not given), the Ki in experiment [1] is 2830 nM; in experiment [2], 4650 nM.

As for `COc1cc(CC(C)N)c(OC)cc1I` (stereo not given), the inhibitory constant (Ki) in experiment [1] turned out to be 920 nM; in experiment [2], 35 nM. In addition, in [18], the ED50 was 0.99 mg/kg. In addition, the Activity in experiment [43] amounted to 43%; in experiment [44] it was 93%; in experiment [34] it was 3; in experiment [45], 3; in experiment [46], 3; in experiment [41] it was 14%. Also, the Response in experiment [36] is on record as 12.2 min; in [47] it was 16.9 min; in experiment [48] it was 7.8 min.

As to `COc1cccc(CC(C)N)c1` (racemic), the Ki in [1] came to 2660 nM; in experiment [2], 7850 nM.

The compound `COc1ccccc1CC(C)N` (racemic) showed an inhibition constant (Ki) in experiment [1] of 3500 nM.

In experiment [1], `COc1ccc(OC)c(CC(C)N)c1` (racemic) returned an inhibition constant Ki of 1020 nM.

Take `COc1cc(CC(C)N)c(OC)cc1Br` (racemic) [BROLAMFETAMINE]: the Ki in [1] was 3340 nM. In addition, in [18], the ED50 came out at 0.2 mg/kg.
